{
  "source": "PubChem BioAssay AID651869",
  "about": "(Broad Institute, 2012)",
  "data": [
    {"tested_on": "T. cruzi CAI/72 in BESM cells, trypomastigote emergence, microscopy", "assay": "intracellular T. cruzi clearance after withdrawal – imaging, CAI/72 strain, BESM host cells, 29-day treatment, set 2, mechanism study for T. cruzi inhibitor project, late-stage follow-up (AID 651869)", "details": "stronger effect = higher value", "method_in_brief": "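Measure: trypomastigote emergence timing as cidal versus static measure; assay system: bovine embryo skeletal muscle (BESM) cells infected with Trypanosoma cruzi CAI/72; timing: 24 h post-infection wash, alternate-day dosing 29 days, 20-day washout; measured by: daily light-microscopy scoring of trypomastigote emergence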", "values": [
      {"molecule": "CC(C)N1C[C@@H](C)[C@H](CN(C)Cc2cccc(Oc3ccccc3)c2)Oc2c(NC(=O)c3ccncc3)cccc2C1=O", "cidality slope score": 1100},
      {"molecule": "C[C@@H]1CN([C@@H](C)CO)C(=O)c2cccc(NC(=O)c3ccncc3)c2O[C@H]1CN(C)Cc1ccc(Cl)cc1", "cidality slope score": 7.6},
      {"molecule": "C[C@@H]1CN([C@H](C)CO)C(=O)c2cccc(NC(=O)c3ccncc3)c2O[C@H]1CN(C)Cc1ccccc1", "cidality slope score": 85},
      {"molecule": "C[C@@H]1CN([C@H](C)CO)C(=O)c2cccc(NC(=O)c3ccncc3)c2O[C@H]1CN(C)Cc1ccc(Oc2ccccc2)cc1", "cidality slope score": 1100},
      {"molecule": "O=C(Cn1ccnc1[N+](=O)[O-])NCc1ccccc1", "cidality slope score": 12},
      {"molecule": "C[C@@H]1CN([C@@H](C)CO)C(=O)c2cccc(NC(=O)c3ccncc3)c2O[C@H]1CN(C)Cc1cccc(Cl)c1", "cidality slope score": 75},
      {"molecule": "C[C@@H]1CN([C@@H](C)CO)C(=O)c2cccc(NC(=O)c3ccncc3)c2O[C@H]1CN(C)Cc1ccc(Oc2ccccc2)cc1", "cidality slope score": 1100},
      {"molecule": "C[C@H]1CN([C@@H](C)CO)C(=O)c2cccc(NC(=O)c3ccncc3)c2O[C@H]1CN(C)Cc1ccc(Oc2ccccc2)cc1", "cidality slope score": 1100},
      {"molecule": "C[C@H]1CN([C@@H](C)CO)C(=O)c2cccc(NC(=O)c3ccncc3)c2O[C@@H]1CN(C)Cc1ccc(Oc2ccccc2)cc1", "cidality slope score": 1100},
      {"molecule": "C[C@H](CO)N1C[C@H](C)[C@H](CN(C)Cc2ccc(Oc3ccccc3)cc2)Oc2c(NC(=O)c3ccncc3)cccc2C1=O", "cidality slope score": 85}
    ]}
  ]
}
